Screening results as filed in PubChem BioAssay.
PMI act satM6P – human PMI activators, high substrate, primary screen, biochemical, fluorescence intensity, near-saturating mannose 6-phosphate. coupled PMI enzyme assay, resazurin fluorescence, 20 min; active compounds read high; 1 = untreated enzyme, 0 = substrate-free blank. AID 1216, 2008. 190,000 tested, 0.34% active. Mannose-6-phosphate isomerase (Homo sapiens), P34949. activation factor at 20 µM;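 active = activation factor of 2 or more at 20 µM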
Target sequence (P34949 whole entry, looked up): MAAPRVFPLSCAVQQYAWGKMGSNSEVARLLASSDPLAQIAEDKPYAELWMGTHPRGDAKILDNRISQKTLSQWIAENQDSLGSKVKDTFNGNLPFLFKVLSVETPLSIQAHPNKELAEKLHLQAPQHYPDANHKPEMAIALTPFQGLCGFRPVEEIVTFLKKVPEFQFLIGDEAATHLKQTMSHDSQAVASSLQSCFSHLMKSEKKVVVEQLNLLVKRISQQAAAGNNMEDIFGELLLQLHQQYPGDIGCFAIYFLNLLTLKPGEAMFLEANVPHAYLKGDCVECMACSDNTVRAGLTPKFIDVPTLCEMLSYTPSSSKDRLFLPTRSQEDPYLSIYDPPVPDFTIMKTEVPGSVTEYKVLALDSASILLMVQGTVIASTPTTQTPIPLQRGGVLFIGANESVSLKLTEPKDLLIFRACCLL
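Material: human phosphomannose isomerase with PGI, G6PDH, diaphorase coupling enzymes; amount: PMI at 15 ng/mL final; also added: Mannose-6-phosphate 1.0 mM (near-saturating) plus 0.22 mM NADP+; incubation: enzyme reaction with compound 20 min at room temperature; signal: resorufin fluorescence (Ex 544/Em 590 nm) from resazurin via diaphorase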
Diaphorase act – compounds boosting diaphorase resazurin reduction – biochemical, uHTS, resorufin fluorescence, counter-screen for diaphorase-coupled primary assays, primary screen; AID 1229, 2008; 190,000 tested, 0.005% active; activation factor at 20 µM; Diaphorase/resazurin coupled assay, 16 min; active compounds read high; 1 = vehicle wells, 0 = NADH-free wells;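 active = diaphorase activity raised at least twofold by the compound at 20 µM; inactive = activation factor below 2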
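Assay system: bacterial diaphorase enzyme (C. kluyveri) / Input: enzyme 0.07 U/mL final / Medium: 50 mM HEPES pH 7.4 with 4.542 mM MgCl2, 0.005% Tween 20 / Doses: single compound dose of 20 µM, 1% DMSO final / Incubation: 16 min enzyme reaction, ambient temperature / Signal: fluorescence, excitation 544 nm and emission 590 nm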
G6PDH CS – L. mesenteroides G6PDH inhibitors, counter-screen for G6PDH-coupled screening assays, biochemical, Leuconostoc mesenteroides enzyme; inhibition, % at 5 µM; Purified L. mesenteroides G6PDH, diaphorase/resazurin coupled fluorescence, 45 min; glucose-6-phosphate dehydrogenase [Leuconostoc mesenteroides]; 200,000 tested, 0.12% active; in the data active = inhibition above about 50%
Diaphorase inh – diaphorase inhibitors and chemical oxidizers, primary screen, counter-screen for diaphorase-coupled primary assays, biochemical, uHTS, resorufin fluorescence; 190,000 tested, 0.69% active; diaphorase resazurin-to-resorufin fluorescence, NADH, 16 min; bacterial (C. kluyveri) enzyme, not human; AID 1217, 2008; inhibition, % at 20 µM;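 active = primary screen inhibition at 20 µM above a set limit, cut at about 50% in these data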;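 also: plate controls were DMSO with full reaction for no effect and wells lacking NADH for full effect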
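Assay system: diaphorase enzyme from Clostridium kluyveri. Quantity: enzyme working solution with 0.14 U/mL diaphorase. Schedule: reaction incubation of 16 min at room temperature. Technique: resorufin fluorescence, excitation 544 nm, emission 590 nm. Controls: No-NADH positive control and DMSO neutral control.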
DTT redox prof – compounds producing H2O2 with reducing agent – biochemical, NIH compound library profiling, artefact control for MLSCN library redox annotation, primary screen; DTT-dependent redox cycling H2O2, phenol red/HRP absorbance; 100% = 100 µM peroxide control, 0% = buffer; activation, % at 10 µM; 200,000 tested, 0.03% active; AID 878, 2007;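 active = activation of at least 50% relative to the plate's high and low controls in the primary single-dose screen; inactive = activation below 50%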;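 also: compound incubated with DTT at 0.8 mM final as the reducing agent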
PMI act – activators of human PMI, primary screen, biochemical, fluorescence intensity, near-Km mannose 6-phosphate; activation factor at 20 µM; Mannose-6-phosphate isomerase (Homo sapiens), P34949; 190,000 tested, 0.005% active; purified human PMI, coupled resazurin fluorescence, 20 min; active compounds read high; 1 = vehicle control, 0 substrate-free wells;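 active = activation factor of 2 or more at 20 µM, relative to plate controls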
DTT redox conf – generates H2O2 by DTT-dependent redox cycling, confirmed in dose response; EC50, µM; AID 1234; 60 tested, 40% active; phenol red-HRP absorbance; shares compounds with DTT redox prof;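 active = EC50 under a set limit for hydrogen peroxide production with the reducing agent DTT present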
Starred values were filed as active, the others as inactive; . = no result given. Shown are actives, neighbours in structure and some others; about 1.1% of the full set was active somewhere.

SMILES	PMI act satM6P	Diaphorase act	G6PDH CS	Diaphorase inh	DTT redox prof	PMI act	DTT redox conf
CCOC(=O)N1CCN(c2cc(NCCC(=O)O)c3c4c(onc24)-c2ccccc2C3=O)CC1	1	0.4	-6.5	56.7*	141.1*	0.8	>50
CC(=O)C(C(C)=O)C1(O)C(=O)c2ccccc2C1=O	0.6	0.9	6.2	14.8	87.9*	0.9	>50
COc1ccc(C(=O)c2ccccc2)cc1	1.1	1	7.9	0.2	0.4	1.2	.
Cc1oc2c(c1C(=O)c1ccccc1)C(=O)C(=O)c1ccccc1-2	0.3	0.4	60.2*	57.7*	373.5*	0.3	>50
CC1(C)CC(=O)C=C(N2CCNCC2)C1	1	1	4.4	3.7	72.9*	1	>50
C/C(=N/Nc1ccc(C(=O)O)cc1)c1ccc(O)c(O)c1O	1.2	0.4	24.8	61.1*	104.7*	0.7	>50
Cc1cc(-c2nnc(CCC(=O)N3CCN(Cc4cccc(F)c4)CC3)o2)c(C)o1	1	1.1	7.6	-5.4	-0.8	1.1	.
O=c1[nH]c(-c2ccccn2)nc2sc(-c3ccccc3)cc12	0.8	0.7	12.9	30.3	-0.6	0.5	.
O=C(Nc1cccc(C(F)(F)F)c1)c1ccc2nc(-c3ccco3)c(-c3ccco3)nc2c1	1.1	0.8	11.3	23.6	1.4	1	.
CCOc1ccc(NC(=S)Nc2ccc3nsnc3c2)cc1	0.8	0.5	53.9*	54.4*	127.2*	0.5	>50
CC(=O)N(/N=C1\Sc2ccccc2C1=O)c1ccccc1C	1	0.9	3.6	8.0	381.5*	1	19.1*
Cc1ccc(CC(=O)NCc2ccc(F)cc2)cc1	0.9	0.9	7.5	8.2	0.1	0.9	.
Cc1ccc(NC2=C/C(=N\S(=O)(=O)c3cccs3)c3ccccc3C2=O)c(C)c1	0.5	0.8	52.5*	20.2	323.1*	1	18.4*
CC(=O)N(/N=C1\Sc2ccccc2C1=O)c1ccc(C)cc1C	1	0.8	0.7	22.1	0.6	0.9	.
O=C1C=C(NCCN2CCOCC2)C(=O)c2cnccc21	0.5	0.8	60.2*	23.2	176.0*	0.7	>50
COC1=C(N)C(=O)c2nc(-c3nc(C(=O)O)c(C)c(-c4ccc(OC)c(OC)c4O)c3N)ccc2C1=O	0.4	0.3	55.8*	68.1*	132.2*	0.4	1.48*
COc1cccc(Oc2cncnc2-c2ccc(OC)cc2O)c1	0.9	0.8	3.2	16.0	59.7*	1	>50
Cc1cc(C)c(S(=O)(=O)Nc2cc(SCC(=O)O)c(O)c3ccccc23)cc1C	0.8	0.5	34.9	48.9	119.5*	1	>50
c1ccc(Nc2ccc3c4c(cccc24)CC3)cc1	0.8	0.9	6.4	6.2	2.5	0.9	.
Cc1ccc(S(=O)(=O)c2nnn3c2nc(N2CCCCC2)c2ccccc23)cc1	1.1	1	-1.5	1.5	0.4	1	.
Cn1nc(-c2ccc(Cl)cc2)nc2c(=O)n(C)c(=O)nc1-2	0.9	1.4	61.4*	-35.3	169.8*	0.8	0.89*
COc1cc(/C=C(\C#N)c2nc3ccc(C)cc3[nH]2)c([N+](=O)[O-])cc1OC	0.5	0.7	0.5	28.8	-6.9	0.8	.
O=C(O)CSc1nnnn1C1CCCCC1	1.1	1.2	8.1	-16.4	0.0	1.1	.
COc1ccc(C2NC(=O)c3sc(=S)n(-c4ccccc4)c3N2)cc1 (stereo unspecified)	1.5	0.9	-0.9	11.7	0.2	1.3	.
O=C(COC(=O)Cn1cnc2ccccc2c1=O)Nc1cc(Cl)ccc1[N+](=O)[O-]	0.9	0.8	13.6	16.7	-0.4	0.9	.
CCOC(=O)N1CCN(CC(=O)Nc2cc(OC)c(OC)cc2C#N)CC1	1	0.9	-2.1	8.7	8.1	1	.
O=C(O)c1ccc(NC2=C/C(=N/S(=O)(=O)c3ccccc3)c3ccccc3C2=O)cc1	1.3	1.4	41.4	-43.2	149.2*	1.7	2.73*
CC(NC(=O)COC(=O)c1ccc([N+](=O)[O-])s1)c1ccccc1 (stereo unspecified)	0.9	0.8	15.0	21.8	113.7*	0.9	>50
COc1ccc(N(C(C)C(=O)N2CCC(Cc3ccccc3)CC2)S(C)(=O)=O)cc1 (stereo unspecified)	0.9	0.8	1.3	20.0	-0.7	0.9	.
